Structures are written as SMILES.

A short description of this data set: Toxicity liver stage against HepG2, at 10uM. Also noted: test concentration 10 uM, cell line HepG2-A16-CD81EGFP. The note with it: human, HepG2-A16-CD81EGFP cells; read-out: INHIBITION
Format: cell-based. In a few lines:
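Uninfected HepG2-A16-CD81EGFP cells, 3 × 10^3 per well, 1536-well, plated on prespotted compound at 10 μM final, parasite-free screening media added to match infected plates; puromycin 10 μM positive, DMSO 0.5% negative; run in parallel with 48 h PbLuc assay at 37 °C, 5% CO2; viability by CellTiter-Glo luminescence, normalized to controls.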
On to `Cc1ccc(N2C(=O)N[C@@H]3CCN(C(=O)C4CC4)[C@@H]3C2=O)cc1`, for which the cytotoxicity at 10 µM stood at 3.85%.
`Cc1occc(=O)c1OCc1noc(C(=O)NCC2CC2)n1`: the cytotoxicity at 10 µM is -2.51%.
On to `CCS(=O)(=O)N1CCN(CC(F)(F)F)CC1`, for which the cytotoxicity at 10 µM was -1.99%.
To `COC1(CNC(=O)NCCOc2ccccc2)CCSC1` (stereo not given) belongs -0.572%.
The value for `CCN1C(=O)CC[C@@H]2[C@H]1CCN2S(=O)(=O)c1cccs1` was 0.169%; that for `CCOCC(=O)N1CCCC2(CCN(c3ccccc3)C2=O)C1` (stereo not given) was 2.02%; that for `CCCNC(=O)c1cc(-c2ccn(C(C)C)n2)n2ccccc12` was 1.92%.
The value for `CN(C)CC(=O)N1Cc2cc(N(C)C)ccc2C1c1cnco1` (stereo not given) was -0.757%; that for `CNC(=O)[C@@H]1COC[C@H]2CN(C(=O)c3cccc(OC)c3)C[C@H]21` was 12.2%; that for `CN1C(=O)CCC12CCCN(C(=O)c1ccoc1)C2` (stereo not given) was 2.65%.
For the compound `Cc1noc(C2(NC(=O)c3cccnc3O)CCCCC2)n1`, the cytotoxicity at 10 µM was -9.83%.
`COCC1CN(C(=O)c2cccn2C)Cc2ncnn2C1` (stereo not given): the cytotoxicity at 10 µM was -8.97%.
On to `CCCn1nnc(NCc2ccc(-c3ccc(Br)cc3)o2)n1`, for which the cytotoxicity at 10 µM was -4.11%.
On to `O=C1CNc2ncnc(Nc3cnn(Cc4ccccc4F)c3)c2N1`, for which the cytotoxicity at 10 µM turned out to be 2.27%.
To `Cc1nc(NCc2cccnc2)cc(C2COCCN2)n1` (stereo not given) belongs 3.78%; to `Cc1cc(C(F)(F)F)nc(C2COCCN2S(C)(=O)=O)n1` (stereo not given), -2.6%.
The value for `Cn1ncc2ccc(C3CCCN(Cc4ccsc4)C3)nc21` (stereo not given) was 8.61%; that for `Cc1nc(CCC(=O)NC2CCC2)cc(C2CCNCC2)n1` was -5.15%; that for `COc1ccc(-c2nc(CCNCc3ccncc3)co2)cc1` was -6.11%.
For `N#Cc1cccc(S(=O)(=O)NC(=O)C2CC(c3ccccc3)=NO2)c1` (stereo not given), the cytotoxicity at 10 µM worked out at 1.85%.
The value for `CCOc1ccc(CNC2CCCN(c3cccnn3)C2)cc1OC` (stereo not given) was -3.92%; that for `CN(C)C(=O)COc1ccccc1CNC1CCc2ncnn2C1` (stereo not given) was 5.38%.
The value for `O=C(NC1CC1)C1CCN(Cn2nc(-c3ccccc3)oc2=O)CC1` was 15%; that for `NC(=O)c1cc(NC(=O)N2CCOCC2)ccc1F` was -48.8%; that for `CCOC(C)c1noc(CN2CCN(Cc3ccno3)CC2)n1` (stereo not given) was 7.24%.
For the compound `CN(C)Cc1ccc(N2CCN(CCOCC(F)(F)F)CC2)nc1`, the cytotoxicity at 10 µM was 1.25%.
With `CN(Cc1ccncc1)c1cncc(Br)c1`, the cytotoxicity at 10 µM is 2.71%.
As for `Cc1cc(C(=O)NCC(=O)N2CCOCC2)nn1C(C)(C)C`, the cytotoxicity at 10 µM was -3.44%.
Turning to `CC(Sc1nnc(C2CC2)n1CC(N)=O)c1ccc(Cl)cc1` (stereo not given), the cytotoxicity at 10 µM stood at 7.72%.
To `CCC(=O)NCC(=O)NCc1cc(Br)ccc1OC(F)F` belongs 17.5%; to `O=C(CCn1cncn1)NC1(c2cccc(Br)c2)CCC1`, -20.2%.
Consider `O=C(CCc1cscn1)NS(=O)(=O)c1ccc2c(c1)CCC2`, for which the cytotoxicity at 10 µM was -24.5%.
As to `COCC1CN(C(=O)Cc2ccc(F)cc2)Cc2ccnn2C1` (stereo not given), the cytotoxicity at 10 µM was -73.9%.
The value for `Cn1cccc1C(=O)N1CCC2(CC1)CN(c1ccccc1)C(=O)CO2` was -79.1%; that for `CN(C)[C@@H]1CCN(C(=O)c2ccccn2)[C@H]1Cc1ccncc1` was -63.6%.
Take `COc1cccc(C(=O)N2CCOC3(CCCN(C(C)=O)C3)C2)c1` (stereo not given): the cytotoxicity at 10 µM was -68.6%.
`O=C(c1cnccn1)N1CCc2ncnc(C3CCOC3)c2CC1` (stereo not given): the cytotoxicity at 10 µM is -81.9%.
Take `O=C(NCC1CC1)c1c2c(N3CCCC3)ncnc2n2ccccc12`: the cytotoxicity at 10 µM was -61.1%.
To `CCOCC1CC2(CCN(C(=O)c3ncccn3)CC2)CO1` (stereo not given) belongs 4.93%.
To `O=C(NCc1nncn1C1CCCCC1)C1CNCCO1` (stereo not given) belongs -2.08%.
The value for `c1cncc(CNc2ncnc3c2CCN(Cc2ccsc2)CC3)c1` was 7.91%; that for `Cc1cc(C(=O)N2C[C@H](CO)C[C@H](CN3CCOCC3)C2)nc(C)n1` was 9.91%; that for `CNc1nc(N2C[C@H](NC(=O)CCOC)[C@@H](C3CC3)C2)nc2c1CCC2` was 9.62%.
As to `Cc1nnc(SCCCNC(=O)c2ccc3c(c2)OCO3)s1`, the cytotoxicity at 10 µM came out at 8.8%.
The value for `O=C(c1ccc(F)c(F)c1)N1CCC(Cn2cc(CO)nn2)CC1` was 5.95%; that for `CC(C(=O)O)N1CCc2onc(-c3ccc4c(c3)OCO4)c2C1` (stereo not given) was -6.46%.
To `OCCCc1nncn1-c1cccc(C(F)(F)F)c1` belongs 6.74%; to `CCc1nccn1CCC(=O)N1CC[C@@H](c2ccc(F)cc2)[C@H](O)C1`, -7.79%.
The value for `O=C(CC1CCCC1)N1CCC2(CC1)[C@H](O)C[C@@H]2O` was 2.3%.
Consider `CN(C)c1ccccc1C(=O)N1CCCC(c2cccc(C(=O)O)c2)C1` (stereo not given), for which the cytotoxicity at 10 µM is -6.11%.
To `Cc1ncc(C(=O)N2C[C@H](CO)C[C@H](CN3CCOCC3)C2)c(=O)[nH]1` belongs -10.4%; to `CCN(CC)C(=O)[C@@H]1C[C@@H](N)CN1c1nc(N2CCCC2)nc(C)c1C`, -6.9%; to `CC(Cc1ccccn1)N(C)C(=O)c1ncc[nH]1` (stereo not given), 3.04%.
To `CC(=O)N1CCC(N2CCN(Cc3ccc(C)o3)C(CCO)C2)CC1` (stereo not given) belongs -3.57%.
To `COc1ccc(Cl)cc1S(=O)(=O)N(C)CC(=O)Nc1cccnc1` belongs 0.192%; to `COc1ccc(Cl)cc1S(=O)(=O)N(C)CC(=O)Nc1ccccc1`, -2.76%.
For the compound `Cc1ccc(-n2ncc3c2CCCC3N)cc1C` (stereo not given), the cytotoxicity at 10 µM was -1.97%.
With `Cc1noc(-c2ccc(N[C@H]3CCCCNC3=O)nc2)n1`, the cytotoxicity at 10 µM was 0.913%.
As for `Cn1ncc2c(NC3CCC3)nc(-c3ccncc3)nc21`, the cytotoxicity at 10 µM came to 16.7%.
To `Cc1ccc(F)c(OC2(C(=O)O)CCN(C(=O)N3CCCC3)CC2)c1` belongs -3.94%; to `Cc1nc[nH]c1CN(C)CC1CCCN(CCc2ccc(Cl)cc2)C1` (stereo not given), -15.5%.
For the compound `Cn1c(Cn2cccn2)nnc1C1CCN(Cc2cccnc2N)CC1`, the cytotoxicity at 10 µM is -9.12%.
Regarding `CCCc1noc(CN(C)C(=O)C2COc3ccccc3C2)n1` (stereo not given), the cytotoxicity at 10 µM is -7.01%.
On to `O=C(c1cccs1)N1CCC(Cn2nc(-c3ccco3)ccc2=O)CC1`, for which the cytotoxicity at 10 µM was -2.21%.
With `NC(=O)C1CCN(C(=O)CCCc2nnc(-c3ccccc3)o2)CC1`, the cytotoxicity at 10 µM was -13.2%.
To `O=C(CCCc1nc(-c2ccccc2)no1)N1CCN(CCO)CC1` belongs -3.54%; to `Cc1ncsc1C(=O)NC1CCN(CCCC#N)CC1`, -14.7%; to `COCc1ccc(CNCc2c(C)nn(C)c2N(C)C)cc1`, -16%.
As for `CC(NC(=O)CCOc1cccc(F)c1)c1nnc2n1CCC2` (stereo not given), the cytotoxicity at 10 µM is -14.1%.
The value for `Cc1n[nH]c(C2CN(Cc3nnc(C4CC4)n3C)CCO2)n1` (stereo not given) was -16%; that for `Cc1nn(C)c(C)c1C1CCCN1C(=O)CCNc1ncccn1` (stereo not given) was -7.37%.
For the compound `COc1ccc(C(N)c2cccc(S(C)(=O)=O)c2)cc1` (stereo not given), the cytotoxicity at 10 µM stood at 4.69%.
The value for `Cc1nc(CNC(C)c2ccc(OCC(=O)NC3CC3)cc2)cs1` (stereo not given) was -2.82%.
The value for `Cc1nn(C)c(C)c1CNCc1ccnc(N2CCOCC2)c1` was 0.626%; that for `Cc1nc2sccn2c1CN(CCCN(C)C)Cc1ccco1` was -0.215%.
The value for `Cc1cnc(N2CC[C@@H](N3CCOCC3)[C@@H]2Cc2ccncc2)nc1` was 4.47%.
With `Cn1cc(C2CC(=O)NC23CCN(C(=O)c2cccnc2)CC3)cn1` (stereo not given), the cytotoxicity at 10 µM was -79.7%.
The value for `Cc1ccc(CNC(c2ccccc2)c2nccn2C)cc1` (stereo not given) was -6.3%; that for `CCCS(=O)(=O)N1CCO[C@H]2[C@H](OCc3ccccn3)CC[C@@H]21` was -9%.
To `CN1CCC(c2nc3ccc(-c4cccc(F)c4)cn3n2)CC1` belongs 10.4%; to `CCOCC1CN(C(=O)Cc2ccsc2)Cc2ccnn2C1` (stereo not given), -71.4%; to `O=C(CC1CC1)N[C@@H]1CN(Cc2ccncc2)C[C@@H]2CCCO[C@@H]21`, -7.96%.
As for `CNC(=O)[C@H]1C[C@@H]2CN(Cc3cccnc3OC)C[C@@H]2N1C(C)C`, the cytotoxicity at 10 µM came to 11.5%.
As to `O=C(CC1CC1)NCc1cn2c(n1)CN(Cc1cccnc1)CC2`, the cytotoxicity at 10 µM is -78%.
On to `Cn1nccc1-c1ccc2nc(C3CCN(CCO)CC3)nn2c1`, for which the cytotoxicity at 10 µM was -14.1%.
`Cc1ccc(CN2CC[C@H]3C(=O)N(Cc4cccnc4)CCO[C@H]3C2)o1`: the cytotoxicity at 10 µM is -88.7%.
Regarding `O=C1NC2(CCNCC2)CC1c1ccncc1` (stereo not given), the cytotoxicity at 10 µM was -60.7%.
As for `Cc1cccc(CN2C(=O)CC[C@@H]3[C@H]2CCN3Cc2ccc(C)s2)n1`, the cytotoxicity at 10 µM amounted to 5.45%.
`CN(C)[C@@H]1CCN(C(=O)c2ccco2)[C@H]1Cc1cnn(C)c1`: the cytotoxicity at 10 µM is -81.9%.
The value for `CN(C)CCN1CCO[C@H]2CN(C(=O)N(C)C)C[C@H]21` was 0.657%; that for `CS(=O)(=O)N1CCC2(CN(C(=O)c3cccnc3)C2)C1` was -13%.
On to `c1ccc(CN2C[C@H]3CCC[C@@]3(COCC3CCOCC3)C2)nc1`, for which the cytotoxicity at 10 µM worked out at 1.49%.
Take `Cn1cc(CN2CCc3onc(C(=O)N4CCCC4)c3C2)cn1`: the cytotoxicity at 10 µM is -12.2%.
As to `O=c1c2c[nH]c(N3CCOCC3)nc-2cn1Cc1cccc(F)c1`, the cytotoxicity at 10 µM was -2.72%.
For `COCC1N(C(=O)N2CCOCC2)C2CCC1(O)CC2` (stereo not given), the cytotoxicity at 10 µM was -0.791%.
